Bioassay records: PubChem, several laboratories
CHOP UPR activ: activators of apoptotic arm of unfolded protein response (CHOP); CHO-CHOP luciferase reporter, UPR activation, luminescence; percent of tunicamycin response over DMSO baseline; activation, % at 10 µM; 330,000 tested, 0.34% active;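 active = at 10 µM dose, activation of 40% or more, normalized to positive control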;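 also: 100% = tunicamycin at 10 µg/mL and 0% = DMSO alone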
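Test system: CHO-CHOP cells, stable luciferase reporter of PERK-eIF2a-CHOP signalling | Quantity: 500 CHO-CHOP cells per well | Buffer or medium: F12 plus 10% serum | Compound dosing: 10 µM single point, 0.5% DMSO | Schedule: 6 h compound treatment, 37 °C | Signal: Luciferase luminescence | Control set: Tunicamycin high control, DMSO low control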
Jurkat NFkB inh: inhibitors of the PMA/ionomycin-induced NF-kB reporter in Jurkat cells; PMA/ionomycin-induced NF-kB luciferase reporter, luminescence; inhibition, % at 4 µM; 330,000 tested, 0.53% active; AID 435003; in the data active = inhibition above about 50%
697 NFkB inh: lowers PMA/ionomycin-induced NF-kB signal in 697 B cells | AID 435022 | inhibition, % at 4 µM | 330,000 tested, 0.33% active | 697 B-cell NF-kB luciferase reporter, 16 h; in the data active = inhibition above about 35%
CHOP inh: blocks CHOP induction under ER stress. CHO-K1 CHOP-promoter luciferase, tunicamycin-induced, 15-18 h. inhibition, % at 10 µM. 220,000 tested, 3.8% active;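 active = compounds that reduced the stress-induced luciferase reporter signal by more than about 70% of percent inhibition, limit read from the data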;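 also: 0% = tunicamycin plus vehicle and 100% = wells without tunicamycin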
XBP1 UPR activ: adaptive UPR (XBP1) activation; CHO-XBP1 luciferase reporter, IRE1-XBP1 UPR activation, luminescence; percent of tunicamycin response, DMSO as zero; activation, % at 20 µM; 330,000 tested, 0.33% active; AID 463104;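 active = versus positive control, 20 µM dose yields 30% or more activation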;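 also: 100% = tunicamycin at 10 µg/mL and 0% = DMSO only wells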
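Assay system: CHO-XBP1 luciferase reporter cells; Schedule: 6 h treatment, 37 °C; Detection: glow luminescence from Steady-Glo reagent; Benchmarks: high control tunicamycin 10 µg/mL final, low control DMSO vehicle only.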
An asterisk follows results filed as active; · = no result shown; ! = a repeat was not active. Shown is part of a subset that was picked to be rich in hits.

SMILES	CHOP UPR activ	Jurkat NFkB inh	697 NFkB inh	CHOP inh	XBP1 UPR activ
Cc1ccc(C)c(Oc2cc(NC(=O)CCCn3nc(C)c([N+](=O)[O-])c3C)cc([N+](=O)[O-])c2)c1	12	6	1	80*	-2
O=c1cc(N2CCCCC2)c(-c2ccccc2)nn1Cc1ccccc1Cl	2	-1	11	90*	-4
COc1ccc([N+](=O)[O-])c(S(=O)(=O)c2ccccc2)n1	-9	30	27	107*	-9
O=C(Nc1ccc2c(c1)CCC2)c1cc(S(=O)(=O)Nc2ccc(F)cc2)c(Cl)cc1Cl	0	4	-12	78*	-2
Cc1cccc(-n2ncc3c(N4CCC(C)CC4)ncnc32)c1	4	-145	-193	73*	-3
CCc1ccc(Nc2nnc(SCn3nnc4ccccc4c3=O)s2)cc1	1	-9	-22	82*	-1
O=C(CCc1c[nH]c2ccccc12)OCc1ccc(Br)cc1	1	43	8	·	-5
O=c1cnc2cc([N+](=O)[O-])ccc2[nH]1	0	8	1	-1	-1
COc1ccc(CNc2nc(C)c([N+](=O)[O-])c(C)c2C#N)cc1	0	-1	7	20	2
CCOC(=O)c1c(NC(=O)CSc2nnc(-c3c[nH]c4ccccc34)n2CCOC)sc2c1CCCCC2	2	6	-15	6	3
COc1ccccc1-c1noc(CCCC(=O)NC2CCCC2)n1	4	11	6	·	-3
COCCCNC(=O)C1CCCN(C(=O)Nc2ccc(OC)cc2)C1 (stereo not given)	-2	2	10	-31	-1
O=C(Cc1ccc(Cl)cc1Cl)Nc1cccc(S(=O)(=O)Nc2ccccc2F)c1	0	12	8	87*	-4
CCCCN(C(=O)c1ccc(S(=O)(=O)N(C)C)cc1)c1nc2ccccc2s1	2	-13	1	71*	-3
O=C(Cc1csc(NC(=O)c2ccc(F)cc2)n1)NO	-2	-7	9	-8	-2
Cc1ccc(F)cc1NC(=O)c1ccc(NS(=O)(=O)c2ccc(Br)s2)cc1	1	-13	-4	13	-1
COc1ccc(C(=O)Nc2ccc(Oc3nc(C)nc4sc(-c5ccccc5)cc34)cc2)cc1OC	6	-15	-20	81*	4
CC(C)[C@H](NC(=O)OCc1ccccc1)C(=O)N[C@@H](Cc1c[nH]c2ccccc12)C(=O)O	0	4	12	·	-1
COc1cccc(-c2c(C(=O)N/N=C/c3ccco3)nnn2-c2nonc2N)c1	3	5	13	·	-2
CO/N=C/NC(=O)NOCc1ncc(C(F)(F)F)cc1Cl	-3	-11	14	12	-3
COc1ccc(NC(=O)Cc2c(SC)c3ccccc3n2Cc2ccccc2)cc1	-1	-1	-27	74*	-1
CC(NC(=O)C12CC3CC(C)(CC(C)(C3)C1)C2)c1ccncc1 (stereo not given)	-3	6	-10	·	-7
Cc1nn(-c2ccc(F)cc2)c(Cl)c1/C=C1\C(=O)Nc2ccccc21	1	37	-113	94*	2
CCOc1ccc(/C=N/NC(=O)COc2ccccc2-c2ccccc2)cc1	-1	16	-9	78*	-4
CC(C)CCN(C(=O)c1ccc(Br)cc1)c1c(N)n(Cc2ccccc2)c(=O)[nH]c1=O	1	1	6	·	0
SMILES	CHOP UPR activ	Jurkat NFkB inh	697 NFkB inh	CHOP inh	XBP1 UPR activ
CC12CCC(c3nnc(SCc4ccc(Cl)cc4)nc31)C2(C)C (stereo not given)	-1	3	2	74*	-1
CCOc1cc(S(=O)(=O)NCCc2ccc(OC)c(OC)c2)c(OCC)cc1-n1cnnn1	0	-4	-3	32	0
CC1=CC(C)(C)N(C(=O)C(C)N2C(=O)c3ccccc3C2=O)c2c(C)cc(C)cc21 (stereo not given)	·	·	·	105*	·
COc1ccccc1-c1c(C)nn2c(N3CCN(Cc4ccccc4)CC3)cc(C)nc12	0	4	-59	92*	-2
CC1(C)Oc2ccc3ccc(=O)oc3c2/C(=C/Nc2ccc(O)cc2)C1=O	3	0	-11	50	3
O=C(Nc1nc2c(s1)CCCC2)c1cc(-c2ccccc2)nc2ccccc12	3	14	-18	81*	-4
CCOc1ccc(NC(=O)COC(=O)C2(C)CC2(Cl)Cl)c([N+](=O)[O-])c1 (stereo not given)	2	-2	-5	97*	-1
COc1ccc(NCC(O)Cn2c(C)c(C)c3ccccc32)cc1 (stereo not given)	-1	5	-11	37	3
CS(=O)(=O)N(CC(=O)N1CCc2ccccc2C1)Cc1ccccc1	-1	-3	-3	-12	-4
O=C(Nc1ccncc1)Nc1cccc(Cl)c1Cl	2	14	5	·	5
Cc1ccc(-n2nnc(-c3nccs3)n2)cc1	-9	-41	-70	78*	-7
O=C(Nc1nncs1)C1CC(=O)N(CCc2ccc(F)cc2)C1 (stereo not given)	-1	-3	-4	·	1
O=C(Oc1ccc2cc(Br)ccc2c1)N1CCCCCC1	4	-25	-185	85*	8
Cc1ccc(OCC(=O)Nc2ccc(O)c(-c3nc4ccccc4o3)c2)cc1	3	-13	-3	89*	14
O=C(Cc1ccc(Cl)cc1)Nc1cccc(S(=O)(=O)N2CCCCC2)c1	0	-12	-11	·	-2
CC(=O)N1c2ccccc2[C@@H](C)[C@@H]1C	-1	-9	11	·	0
COCCn1c(SCc2ccc(OC)c(F)c2)nnc1-c1ccncc1	0	3	-5	·	-1
CCc1c(C)[nH]c(C(=O)OCc2ccccc2)c1C	·	·	·	79*	·
CC1=CC(c2ccc(Cl)cc2)n2nc(NC(=O)CCC(=O)O)nc2N1 (stereo not given)	-1	0	21	-10	-1
CCOC(=O)c1cnc(-c2ccccc2)nc1Oc1ccc(Cl)c(Cl)c1	-2	8	17	1	-6
CC1=C(C(=O)Nc2ccccc2)C(c2cccnc2)n2ncnc2N1 (stereo not given)	-2	-9	7	-7	11
Cc1cc(C)n(-c2nnc(C)n2/N=C/c2cc(Br)ccc2OCc2ccccc2)n1	3	-21	-46	92*	6
CCc1c(C)sc(NC(=O)c2cc(-c3ccc(OC)c(OC)c3)on2)c1C#N	-2	3	1	83*	-2
Cn1nc(CC(=O)N2CCN(c3ccccc3)CC2)c2ccccc2c1=O	1	6	6	17	1
Cc1ccc(NC(=O)C2CCCO2)cc1[N+](=O)[O-] (stereo not given)	3	-8	-11	16	1
COc1ccc(-c2cnnc(N/N=C/c3ccc(O)cc3)n2)cc1	5	-19	-86	81*	10
